Legend:
[1] = test system: Staphylococcus aureus; assay: Antimicrobial activity against methicillin-resistant Staphylococcus aureus OC 8525 infected immunocompetent SKH1 mouse assessed as lesion volume at 25 mg/kg/day, sc measured after 48 hrs postinfection (reference value: 1535 mm3); details: route subcutaneous
[2] = test system: Staphylococcus aureus; assay: Antimicrobial activity against methicillin-resistant Staphylococcus aureus OC 8525 infected immunocompetent SKH1 mouse assessed as lesion volume at 6.2 mg/kg/day, sc measured after 48 hrs postinfection (reference value: 1535 mm3); details: route subcutaneous
[3] = test system: Staphylococcus aureus; assay: Antimicrobial activity against methicillin-susceptible Staphylococcus aureus Smith OC 4172 infected immunocompetent SKH1 mouse assessed as lesion volume at 25 mg/kg/day, sc measured after 48 hrs postinfection (reference value: 1181 mm3); details: route subcutaneous
[4] = test system: Staphylococcus aureus; assay: Antimicrobial activity against methicillin-susceptible Staphylococcus aureus Smith OC 4172 infected immunocompetent SKH1 mouse assessed as lesion volume at 1.6 mg/kg/day, sc measured after 48 hrs postinfection (reference value: 1181 mm3); details: route subcutaneous
[5] = test system: Staphylococcus aureus; assay: Antimicrobial activity against methicillin-susceptible Staphylococcus aureus Smith OC 4172 infected immunocompetent SKH1 mouse assessed as lesion volume at 6.2 mg/kg/day, sc measured after 48 hrs postinfection (reference value: 1181 mm3); details: route subcutaneous
[6] = test system: Plasma; assay: fCmax in immunocompetent SKH1 mouse plasma at 50 mg/kg, sc; type: ADME, organism-based; parameters: dose 50 mg/kg, route subcutaneous; details: in vivo
Method in brief: (§1)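 Female SKH1 hairless mice, immunocompetent or cyclophosphamide-neutropenic, infected s.c. with MRSA OC 8525 or P. aeruginosa OC 4354 on the Cytodex beads (left flank), sterile beads on the right. Single dose 24 h later: s.c. at the nape, or linezolid 50 mg/kg oral. Plasma and skin (DMSO homogenate) sampled over time, HPLC with diode array.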

[7] = test system: Staphylococcus aureus; assay: Antimicrobial activity against methicillin-susceptible Staphylococcus aureus Smith OC 4172 infected immunocompetent SKH1 mouse assessed as lesion volume at 100 mg/kg/day, sc measured after 48 hrs postinfection (reference value: 1181 mm3); details: route subcutaneous
[8] = test system: Plasma; assay: fAUC (0-infinity) in immunocompetent SKH1 mouse plasma at 50 mg/kg, sc; type: ADME, organism-based; parameters: dose 50 mg/kg, route subcutaneous; details: in vivo
Method in brief: as §1

[9] = test system: Staphylococcus aureus; assay: Antimicrobial activity against methicillin-resistant Staphylococcus aureus OC 8525 infected immunocompetent SKH1 mouse assessed as lesion volume at 1.6 mg/kg/day, sc measured after 48 hrs postinfection (reference value: 1535 mm3); details: route subcutaneous
[10] = Ratio of fAUC to MIC in Staphylococcus aureus OC 4172 infected sc dosed SKH1 mouse; type: functional
Method in brief: (§2)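 Free-drug plasma AUC, converted from μg·min/ml to μg·h/ml, divided by the MIC of the infecting S. aureus strain.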

[11] = Protein binding in mouse plasma; type: ADME, cell-free; details: read-out: PPB (converted)
[12] = test system: Staphylococcus aureus; assay: Antimicrobial activity against methicillin-resistant Staphylococcus aureus OC 8525 infected immunocompetent SKH1 mouse assessed as lesion volume at 100 mg/kg/day, sc measured after 48 hrs postinfection (reference value: 1535 mm3); details: route subcutaneous
[13] = Tmax in immunocompetent SKH1 mouse plasma at 50 mg/kg, sc; type: ADME, organism-based; parameters: dose 50 mg/kg, route subcutaneous
Method in brief: as §1

[14] = Ratio of fAUC to MIC in Staphylococcus aureus OC 8525 infected sc dosed SKH1 mouse; type: functional
Method in brief: as §2

[15] = Half life in immunocompetent SKH1 mouse plasma at 50 mg/kg, sc; type: ADME, organism-based; parameters: dose 50 mg/kg, route subcutaneous
[16] = test system: Pseudomonas aeruginosa; assay: Antimicrobial activity against Pseudomonas aeruginosa OC 4354 infected in immunocompromized SKH1 mouse assessed as log change in bacterial colony forming unit at 25 mg/kg/day, sc; type: functional; details: route subcutaneous
Method in brief: (§3)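 Female SKH1 hairless mice made neutropenic with ip cyclophosphamide (150 mg/kg 5 days and 100 mg/kg 1 day before infection). 0.2 ml s.c. Cytodex bead (0.1% vol/vol) inoculum in BHI: OC 4351 left flank, OC 4354 right flank. Drug s.c. at 1, 3, 25, 27 h postinfection. Killed at 48 h; skin homogenised in saline, plated on TSA 18 h 37°C; Δlog CFU/g versus inoculum. 5 mice/dose, run twice.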

[17] = fT>MIC in Pseudomonas aeruginosa OC 4354 infected sc dosed SKH1 mouse at 50 mg/kg, sc administered twice at 1 and 3 hrs after infection; type: functional; details: route subcutaneous
[18] = test system: Pseudomonas aeruginosa; assay: Antimicrobial activity against Pseudomonas aeruginosa OC 4351 infected in immunocompromized SKH1 mouse assessed as log change in bacterial colony forming unit at 25 mg/kg/day, sc; type: functional; details: route subcutaneous
Method in brief: as §3

[19] = test system: Pseudomonas aeruginosa; assay: Antimicrobial activity against Pseudomonas aeruginosa OC 4351 infected in immunocompromized SKH1 mouse assessed as lesion volume at 25 mg/kg/day, sc measured after 48 hrs postinfection (reference value: 2234 mm3); type: functional; details: route subcutaneous
[20] = test system: Plasma; assay: fCmax in immunocompromized SKH1 mouse plasma at 50 mg/kg, sc; type: ADME, organism-based; parameters: dose 50 mg/kg, route subcutaneous; details: in vivo
Method in brief: as §1

[21] = test system: Pseudomonas aeruginosa; assay: Antimicrobial activity against Pseudomonas aeruginosa OC 4351 infected in immunocompromized SKH1 mouse assessed as log change in bacterial colony forming unit at 1.6 mg/kg/day, sc; type: functional; details: route subcutaneous
Method in brief: as §3

[22] = test system: Pseudomonas aeruginosa; assay: Antimicrobial activity against Pseudomonas aeruginosa OC 4351 infected in immunocompromized SKH1 mouse assessed as log change in bacterial colony forming unit at 100 mg/kg/day, sc; type: functional; details: route subcutaneous
Method in brief: as §3

[23] = fT>MIC in Pseudomonas aeruginosa OC 4354 infected sc dosed SKH1 mouse administered in 24 hrs dosing interval; type: functional
Method in brief: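 Plasma levels came from female hairless SKH1 mice given single s.c. doses at the nape 24 h after flank s.c. infection with Cytodex beads. S. aureus work used immunocompetent mice. P. aeruginosa work used mice made neutropenic with cyclophosphamide i.p., 150 mg/kg at day −5 and 100 mg/kg at day −1. Drug assayed by HPLC with diode-array detection. Noncompartmental analysis.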

[24] = test system: Pseudomonas aeruginosa; assay: Antimicrobial activity against Pseudomonas aeruginosa OC 4354 infected in immunocompromized SKH1 mouse assessed as log change in bacterial colony forming unit at 100 mg/kg/day, sc; type: functional; details: route subcutaneous
Method in brief: as §3

[25] = test system: Pseudomonas aeruginosa; assay: Antimicrobial activity against Pseudomonas aeruginosa OC 4354 infected in immunocompromized SKH1 mouse assessed as log change in bacterial colony forming unit at 6.2 mg/kg/day, sc; type: functional; details: route subcutaneous
Method in brief: as §3

[26] = Tmax in immunocompromized SKH1 mouse plasma at 12.5 mg/kg, sc; type: ADME, organism-based; parameters: dose 12.5 mg/kg, route subcutaneous
Method in brief: as §1

[27] = test system: Pseudomonas aeruginosa; assay: Antimicrobial activity against Pseudomonas aeruginosa OC 4351 infected in immunocompromized SKH1 mouse assessed as log change in bacterial colony forming units at 25 mg/kg/day, sc; type: functional; details: route subcutaneous
Method in brief: as §3

[28] = Tmax in immunocompromized SKH1 mouse plasma at 50 mg/kg, sc; type: ADME, organism-based; parameters: dose 50 mg/kg, route subcutaneous
Method in brief: as §1

[29] = Half life in immunocompromized SKH1 mouse plasma at 12.5 mg/kg, sc; type: ADME, organism-based; parameters: dose 12.5 mg/kg, route subcutaneous
Method in brief: as §1

[30] = fT>MIC in Pseudomonas aeruginosa OC 4351 infected sc dosed SKH1 mouse at 50 mg/kg, sc administered twice at 1 and 3 hrs after infection; type: functional; details: route subcutaneous
[31] = test system: Pseudomonas aeruginosa; assay: Antimicrobial activity against Pseudomonas aeruginosa OC 4354 infected in immunocompromized SKH1 mouse assessed as lesion volume at 25 mg/kg/day, sc measured after 48 hrs postinfection (reference value: 2195 mm3); type: functional; details: route subcutaneous
[32] = test system: Pseudomonas aeruginosa; assay: Antimicrobial activity against Pseudomonas aeruginosa OC 4351 infected in immunocompromized SKH1 mouse assessed as lesion volume at 100 mg/kg/day, sc measured after 48 hrs postinfection (reference value: 2234 mm3); type: functional; details: route subcutaneous
[33] = Half life in immunocompromized SKH1 mouse plasma at 50 mg/kg, sc; type: ADME, organism-based; parameters: dose 50 mg/kg, route subcutaneous
[34] = test system: Pseudomonas aeruginosa; assay: Antimicrobial activity against Pseudomonas aeruginosa OC 4354 assessed as inhibition of growth by broth microdilution method; type: functional
[35] = test system: Pseudomonas aeruginosa; assay: Antimicrobial activity against Pseudomonas aeruginosa OC 4354 infected in immunocompromized SKH1 mouse assessed as lesion volume at 6.2 mg/kg/day, sc measured after 48 hrs postinfection (reference value: 2195 mm3); type: functional; details: route subcutaneous
[36] = test system: Pseudomonas aeruginosa; assay: Antimicrobial activity against Pseudomonas aeruginosa OC 4354 infected in immunocompromized SKH1 mouse assessed as lesion volume at 100 mg/kg/day, sc measured after 48 hrs postinfection (reference value: 2195 mm3); type: functional; details: route subcutaneous
[37] = test system: Pseudomonas aeruginosa; assay: Antimicrobial activity against Pseudomonas aeruginosa OC 4351 assessed as inhibition of growth by broth microdilution method; type: functional
[38] = test system: Pseudomonas aeruginosa; assay: Antimicrobial activity against Pseudomonas aeruginosa OC 4354 infected in immunocompromized SKH1 mouse assessed as lesion volume at 1.6 mg/kg/day, sc measured after 48 hrs postinfection (reference value: 2195 mm3); type: functional; details: route subcutaneous
[39] = fT>MIC in Pseudomonas aeruginosa OC 4351 infected sc dosed SKH1 mouse administered in 24 hrs dosing interval; type: functional
[40] = test system: Pseudomonas aeruginosa; assay: Antimicrobial activity against Pseudomonas aeruginosa OC 4354 infected in immunocompromized SKH1 mouse assessed as log change in bacterial colony forming unit at 1.6 mg/kg/day, sc; type: functional; details: route subcutaneous
Method in brief: as §3

[41] = test system: Pseudomonas aeruginosa; assay: Antimicrobial activity against Pseudomonas aeruginosa OC 4351 infected in immunocompromized SKH1 mouse assessed as lesion volume at 1.6 mg/kg/day, sc measured after 48 hrs postinfection (reference value: 2234 mm3); type: functional; details: route subcutaneous
[42] = test system: Pseudomonas aeruginosa; assay: Antimicrobial activity against Pseudomonas aeruginosa OC 4351 infected in immunocompromized SKH1 mouse assessed as lesion volume at 6.2 mg/kg/day, sc measured after 48 hrs postinfection (reference value: 2234 mm3); type: functional; details: route subcutaneous
[43] = test system: Plasma; assay: fAUC (0-infinity) in immunocompromized SKH1 mouse plasma at 12.5 mg/kg, sc; type: ADME, organism-based; parameters: dose 12.5 mg/kg, route subcutaneous; details: in vivo
Method in brief: as §1

[44] = test system: Plasma; assay: fAUC (0-infinity) in immunocompromized SKH1 mouse plasma at 50 mg/kg, sc; type: ADME, organism-based; parameters: dose 50 mg/kg, route subcutaneous; details: in vivo
Method in brief: as §1

[45] = test system: Plasma; assay: fCmax in immunocompromized SKH1 mouse plasma at 12.5 mg/kg, sc; type: ADME, organism-based; parameters: dose 12.5 mg/kg, route subcutaneous; details: in vivo
Method in brief: as §1

CN[C@H](CC(C)C)C(=O)N[C@H]1C(=O)N[C@@H](CC(N)=O)C(=O)N[C@H]2C(=O)N[C@H]3C(=O)N[C@H](C(=O)N[C@H](C(=O)O)c4cc(O)cc(O)c4-c4cc3ccc4O)[C@H](O)c3ccc(c(Cl)c3)Oc3cc2cc(c3O[C@@H]2O[C@H](CO)[C@@H](O)[C@H](O)[C@H]2O[C@H]2C[C@](C)(N)[C@H](O)[C@H](C)O2)Oc2ccc(cc2Cl)[C@H]1O [VANCOMYCIN]
Activity [1]: 927 mm3
Activity [2]: 1392 mm3
Activity [3]: 916 mm3
Activity [4]: 1386 mm3
Activity [5]: 1211 mm3
fCmax [6]: 40 µg/mL
Activity [7]: 437 mm3
fAUC [8]: 2070 µg·min/mL
Activity [9]: 1637 mm3
fAUC/MIC [10]: 2070
fraction unbound [11]: 0.75
Activity [12]: 606 mm3
Tmax [13]: 10 min
fAUC/MIC [14]: 2070
half-life [15]: 22 min

C[C@@H](O)[C@H]1C(=O)N2C(C(=O)O)=C(S[C@@H]3CN[C@H](C(=O)N(C)C)C3)[C@H](C)[C@H]12 [MEROPENEM]
deltalog10CFU [16]: -1.1
fT>MIC [17]: 1.9 h
deltalog10CFU [18]: 0.2
Activity [19]: 862 mm3
fCmax [20]: 72 µg/mL
deltalog10CFU [21]: 0.2
deltalog10CFU [22]: -1
fT>MIC [23]: 8%
deltalog10CFU [24]: -1.1
deltalog10CFU [25]: 0.5
Tmax [26]: 7.5 min
deltalog10CFU [27]: -0.9
Tmax [28]: 7.5 min
half-life [29]: 13.6 min
fT>MIC [30]: 2 h
Activity [31]: 926 mm3
Activity [32]: 602 mm3
half-life [33]: 8.6 min
MIC [34]: 0.5 µg/mL
Activity [35]: 1030 mm3
Activity [36]: 810 mm3
MIC [37]: 0.12 µg/mL
Activity [38]: 1316 mm3
fT>MIC [39]: 8.5%
deltalog10CFU [40]: 0.7
Activity [41]: 1190 mm3
Activity [42]: 992 mm3
fAUC [43]: 268 µg·min/mL
fAUC [44]: 1837 µg·min/mL
fCmax [45]: 11 µg/mL

Source: ChEMBL document CHEMBL1212762, “In vivo activity of ceftobiprole in murine skin infections due to Staphylococcus aureus and Pseudomonas aeruginosa” (Antimicrob Agents Chemother, 2010)
